Laboratory results published in PMC3472134 (Bioorganic & medicinal chemistry letters, 2012).
“Also recorded” adds a separate entry of the source.

What was measured:
human recombinant HDAC8 [1] = biological target: T1, human recombinant HDAC8 (Homo sapiens, UniProt Q9BY41); type: binding; settings: denaturing conditions, excess of competitor (1f at 50 fold molar excess)
T1 sequence (Q9BY41 1-377): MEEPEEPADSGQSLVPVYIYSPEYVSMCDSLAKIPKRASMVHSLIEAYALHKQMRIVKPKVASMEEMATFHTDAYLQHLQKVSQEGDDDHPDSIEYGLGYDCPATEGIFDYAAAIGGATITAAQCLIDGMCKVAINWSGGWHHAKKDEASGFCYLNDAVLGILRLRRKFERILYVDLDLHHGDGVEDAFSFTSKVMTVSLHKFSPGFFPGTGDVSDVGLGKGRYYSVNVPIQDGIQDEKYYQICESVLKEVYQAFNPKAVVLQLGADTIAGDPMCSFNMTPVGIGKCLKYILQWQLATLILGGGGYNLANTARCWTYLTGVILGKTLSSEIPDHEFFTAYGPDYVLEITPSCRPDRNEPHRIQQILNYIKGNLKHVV

recombinant human HDAC3 = recombinant human HDAC3 (Homo sapiens, UniProt O15379); experiment: HDAC3 inhibition, fluorogenic substrate Boc-Lys; type: biochemical
[2] = system: nuclear class I HDACs (acetylation status of histone H4) in SH-SY5Y cells; experiment: Western blot of acetylation of histone H4 in SH-SY5Y cells; type: cell-based; settings: 24 h treatment
Method in brief: (§1)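 SH-SY5Y cells were seeded at 1.0 x 10^5 cells/well and grown to 80% confluence in 1:1 DMEM:OPTI-MEM with 10% FBS and antibiotics. They were exposed to vehicle or rising concentrations of test compound for 24 h at 37 °C, 5% CO2, then lysed in RIPA with protease/phosphatase inhibitors. 20 µg of total protein (BCA) went to SDS-PAGE/PVDF, probed overnight at 4 °C for acetyl-α-tubulin or acetyl-histone H4, with GAPDH; chemiluminescence imaged by CCD.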

[3] = system: cytoplasmic HDAC6 (acetylation status of α-tubulin) in SH-SY5Y cells; experiment: Western blot of acetylation of α-tubulin in SH-SY5Y cells; type: cell-based; settings: 24 h treatment
Method in brief: as §1

Solubility = type: physicochemical; settings: remark on the photolabeling competition experiment
human recombinant HDAC8 [4] = biological target: T1, human recombinant HDAC8; experiment: HDAC8 inhibition, fluorogenic substrate Fluor de Lys; type: biochemical

Chain of recombinant human HDAC3 (O15379 whole entry): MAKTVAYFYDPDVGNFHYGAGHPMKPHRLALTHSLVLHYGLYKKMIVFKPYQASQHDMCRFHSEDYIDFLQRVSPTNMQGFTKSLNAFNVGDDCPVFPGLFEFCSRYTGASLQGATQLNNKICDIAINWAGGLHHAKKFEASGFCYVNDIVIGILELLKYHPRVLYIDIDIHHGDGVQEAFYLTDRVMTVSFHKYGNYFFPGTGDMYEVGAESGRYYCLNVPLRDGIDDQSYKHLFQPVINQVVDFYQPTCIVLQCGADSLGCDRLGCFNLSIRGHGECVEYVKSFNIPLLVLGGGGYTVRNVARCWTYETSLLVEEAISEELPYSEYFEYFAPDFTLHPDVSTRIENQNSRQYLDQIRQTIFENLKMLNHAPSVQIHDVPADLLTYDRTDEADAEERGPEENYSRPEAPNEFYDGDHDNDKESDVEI
Chain of recombinant human HDAC3 (Q9Y618 395-489 partner limits assumed): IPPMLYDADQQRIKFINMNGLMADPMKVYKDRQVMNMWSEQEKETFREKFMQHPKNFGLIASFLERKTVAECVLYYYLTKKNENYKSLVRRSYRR

Which “Competition with probe 1b, effect on biotinylation of HDAC8” value (“Competition with probe 1b, effect” below) (human recombinant HDAC8 [1]) does the source give for `CC(/C=C/C(=O)NO)=C\[C@@H](C)C(=O)c1ccc(N(C)C)cc1` [TSA, Trichostatin A] here?
The value was “pronounced decrease in biotinylation”.

Which results are given for `COc1cc(COc2ccc(NC(=O)CCCCCCC(=O)OCc3ccc(CN=[N+]=[N-])cc3)cc2)cc(N=[N+]=[N-])c1` [1i, 7-[4-(3-Azido-5-methoxybenzyloxy)phenylcarbamoyl]heptanoicacid-4-azidomethylbenzyl ester]?
IC50 (recombinant human HDAC3): > 66 µM; Acetylation status of histone H4 [2]: increase acetylation of H4; Deacetylation of α-tubulin [3]: did not inhibit; also recorded: not α tubulin

For `COc1ccc(Cn2ccc3ccc(C(=O)NO)cc32)cc1` [PCI34051], which “Competition with probe 1b, effect” value (human recombinant HDAC8 [1]) is on record?
The value was “pronounced decrease in biotinylation”.

Which IC50 (recombinant human HDAC3) does the source give for `COc1cc(COc2ccc(NC(=O)CCCCCCC(=O)OCCN=[N+]=[N-])cc2)cc(N=[N+]=[N-])c1` [1h, 7-[4-(3-Azido-5-methoxybenzyloxy)phenylcarbamoyl]heptanoicacid-2-azidoethyl ester] here?
The IC50 was > 66 µM.

For `COC(=O)CCCCCCC(=O)Nc1ccc(OCc2cc(C)cc(C)c2)cc1` [1f, 7-[4-(3,5-Dimethyl-benzyloxy)phenylcarbamoyl]heptanoic acid methyl ester], which “Competition with probe 1b, effect” value (human recombinant HDAC8 [1]) is on record?
The value was “pronounced decrease in biotinylation”.

What about the Solubility (Solubility) of the same compound?
Its Solubility is “low solubility”.

Which IC50 (human recombinant HDAC8 [4]) does the source give for `COC(=O)CCCCCCC(=O)Nc1ccc(OCc2ccccc2)cc1` [1e] here?
Its IC50 is > 66 µM.
